Experimental findings from ChEMBL document CHEMBL2150944, “Antimalarial activity of pyrroloiminoquinones from the Australian marine sponge Zyzzya sp” (J Med Chem, 2012) are described below.

Data set [1] concerns Plasmodium falciparum. Put plainly: Antimalarial activity against chloroquine-sensitive Plasmodium falciparum 3D7 ring stage assessed as growth inhibition at 75 nM after 10 hrs by [3H]-hypoxanthine incorporation assay. Type of data set: functional, organism-based. The gist of the method: (§1)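 Synchronous 3D7 rings (~10−16 h post-invasion) or trophozoites (~24−30 h post-invasion), 0.5% parasitemia, 5% hematocrit, exposed 4, 6 or 10 h to compound or 0.04% DMSO vehicle. Cultures are washed, plated in triplicate with 0.5 μCi 3H-hypoxanthine, and incorporation is counted after ~48−72 h. Percent growth is relative to matched vehicle controls, from at least two independent experiments.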

The subject of data set [2] is Plasmodium falciparum. The data set can be described thus: Antimalarial activity against chloroquine-sensitive Plasmodium falciparum 3D7 trophozoite stage assessed as growth inhibition at 150 nM after 10 hrs by [3H]-hypoxanthine incorporation assay. Type of data set: functional, organism-based. The gist of the method: as §1
In data set [3] the test system is Plasmodium falciparum. The data set can be described thus: Antimalarial activity against chloroquine-sensitive Plasmodium falciparum 3D7 ring stage assessed as growth inhibition at 150 nM after 10 hrs by [3H]-hypoxanthine incorporation assay. Type of data set: functional, organism-based. The gist of the method:
as §1

Data set [4] has as its system Plasmodium falciparum. The data set can be described thus: Antimalarial activity against chloroquine-sensitive Plasmodium falciparum 3D7 trophozoite stage assessed as growth inhibition at 75 nM after 10 hrs by [3H]-hypoxanthine incorporation assay. It counts as functional, organism-based. The gist of the method: as §1
Data set [5] in a line: Selectivity index, ratio of IC50 for human HEK293 cells to IC50 for chloroquine-resistant Plasmodium falciparum Dd2. It counts as toxicity, cell-based. Conditions: read-out: Ratio IC50.
Another data set has as its system HEK293. Put plainly: Cytotoxicity against human HEK293 cells assessed as growth inhibition after 72 hrs by Alamar blue assay. It counts as cell-based. Conditions: HEK293, 72 h. Summed up:
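HEK293 adherent cells (3000/well) were incubated with compound for 72 h at 37 °C and 5% CO2. Medium was removed, then 10% Alamar Blue was added for 5−6 h. Fluorescence was read at ex 535/em 590 nm. Inhibition was normalised to DMSO and 10 μM puromycin controls. IC50 came from nonlinear variable-slope regression of % inhibition against log dose.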

In data set [6] the test system is Plasmodium falciparum. The data set can be described thus: Antimalarial activity against chloroquine-resistant Plasmodium falciparum Dd2 assessed as growth inhibition after 72 hrs by DAPI staining. Type of data set: functional, organism-based. Conditions: Dd2, 72 h. Summed up:
(§2)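 P. falciparum 3D7 or Dd2 at 2% or 3% parasitemia, 0.3% hematocrit, exposed 72 h at 37 °C, 5% CO2. Staining with DAPI plus saponin and Triton X-100, 5 h at room temperature in the dark, then confocal imaging and automated counting of parasite spots. Percent inhibition is calculated against DMSO and 2 μM artemisinin controls.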

Data set [7] can be described thus: Selectivity index, ratio of IC50 for human HEK293 cells to IC50 for chloroquine-sensitive Plasmodium falciparum 3D7. It counts as toxicity, cell-based. As to conditions: read-out: Ratio IC50.
Data set [8] deals with Plasmodium falciparum. Put plainly: Antimalarial activity against chloroquine-sensitive Plasmodium falciparum 3D7 assessed as growth inhibition after 72 hrs by DAPI staining. Type of data set: functional, organism-based. As to conditions: 3D7, 72 h. The gist of the method:
as §2

The target in data set [9] is DNA topoisomerase 2-alpha (Homo sapiens) (UniProt P11388). Put plainly: Inhibition of topoisomerase 2 by decatenation assay.
The next data set relates to XRS6. Put plainly: Cytotoxicity against Chinese hamster Xrs-6 cells. As to conditions: Cricetulus griseus. Type of data set: cell-based.
Another data set deals with HCT-116. The data set can be described thus: Cytotoxicity against human HCT116 cells. It counts as functional, cell-based.

pIC50: −log10 of the molar value. The source made the active and inactive calls. No cut-off for these calls is given here.

DNA topoisomerase 2-alpha (Homo sapiens), sequence (P11388 whole entry): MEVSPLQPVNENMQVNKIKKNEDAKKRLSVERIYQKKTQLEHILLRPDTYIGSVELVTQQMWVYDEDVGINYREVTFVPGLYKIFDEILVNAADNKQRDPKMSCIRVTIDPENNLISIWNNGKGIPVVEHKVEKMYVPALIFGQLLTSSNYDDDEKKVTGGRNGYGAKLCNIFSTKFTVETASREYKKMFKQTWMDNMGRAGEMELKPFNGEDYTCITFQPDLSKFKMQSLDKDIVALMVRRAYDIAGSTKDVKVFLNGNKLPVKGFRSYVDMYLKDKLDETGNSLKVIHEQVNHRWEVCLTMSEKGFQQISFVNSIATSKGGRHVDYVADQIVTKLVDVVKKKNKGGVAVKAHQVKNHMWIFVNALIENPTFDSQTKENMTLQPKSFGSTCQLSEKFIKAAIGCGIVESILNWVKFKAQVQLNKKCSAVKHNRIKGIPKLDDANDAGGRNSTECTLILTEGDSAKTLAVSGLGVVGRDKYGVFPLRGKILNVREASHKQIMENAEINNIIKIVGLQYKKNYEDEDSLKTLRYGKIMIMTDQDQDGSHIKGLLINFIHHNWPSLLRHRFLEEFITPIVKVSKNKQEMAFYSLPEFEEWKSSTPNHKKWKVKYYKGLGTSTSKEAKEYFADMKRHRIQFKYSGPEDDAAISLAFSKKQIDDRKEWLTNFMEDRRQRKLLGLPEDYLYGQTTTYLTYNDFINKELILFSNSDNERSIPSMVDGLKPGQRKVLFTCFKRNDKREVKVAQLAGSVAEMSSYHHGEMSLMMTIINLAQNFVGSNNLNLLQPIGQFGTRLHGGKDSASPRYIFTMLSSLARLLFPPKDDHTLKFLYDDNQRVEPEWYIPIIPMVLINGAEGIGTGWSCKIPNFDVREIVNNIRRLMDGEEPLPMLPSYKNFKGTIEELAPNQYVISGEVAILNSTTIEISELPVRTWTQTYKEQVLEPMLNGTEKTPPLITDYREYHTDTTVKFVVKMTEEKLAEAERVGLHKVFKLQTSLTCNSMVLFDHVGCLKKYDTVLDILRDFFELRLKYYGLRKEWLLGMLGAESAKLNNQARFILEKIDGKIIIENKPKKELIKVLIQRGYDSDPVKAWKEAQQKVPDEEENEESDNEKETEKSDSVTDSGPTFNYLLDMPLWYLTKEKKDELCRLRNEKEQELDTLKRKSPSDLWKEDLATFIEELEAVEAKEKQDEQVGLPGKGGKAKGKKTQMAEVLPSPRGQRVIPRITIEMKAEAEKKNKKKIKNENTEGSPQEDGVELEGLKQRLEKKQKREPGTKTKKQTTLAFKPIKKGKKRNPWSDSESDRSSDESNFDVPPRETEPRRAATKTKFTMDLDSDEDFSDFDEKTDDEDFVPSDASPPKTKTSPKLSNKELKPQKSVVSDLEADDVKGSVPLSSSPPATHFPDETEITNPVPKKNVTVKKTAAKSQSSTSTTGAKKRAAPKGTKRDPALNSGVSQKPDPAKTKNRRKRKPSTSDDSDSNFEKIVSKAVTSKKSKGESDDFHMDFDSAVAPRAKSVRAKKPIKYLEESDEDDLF

In the case of `C[C@@H]1CC[C@H]2[C@@H](C)C(=O)O[C@@H]3O[C@@]4(C)CC[C@@H]1[C@]32OO4`, the “growth inhibition (GI)” value with Plasmodium falciparum [1], in the data set with Plasmodium falciparum [2], in the data set with Plasmodium falciparum [3] and with Plasmodium falciparum [4] was “Active” throughout.
As for `CN1CCc2cn(C)c3c2C1=CC(=O)C3=O` [DAMIRONES A], the selectivity ratio in data set [5] is > 333; in data set [7], > 63. In addition, the negative logarithm of the IC50 (pIC50) in the data set on HEK293 is < 3.92; in the data set with Plasmodium falciparum [6] it was 6.44; in the data set with Plasmodium falciparum [8], 5.73.
Regarding `CN1CCc2c[nH]c3c2C1=CC(=O)C3=O` [DAMIRONES B], the selectivity ratio in data set [5] was > 32; in data set [7] it was > 10. Besides, the negative-log IC50 (pIC50) with HEK293 is < 3.92; with Plasmodium falciparum [6], 5.42; in the data set with Plasmodium falciparum [8], 4.91.
`Cn1cc2c3c1C(=O)C(N)=CC3=NCC2` [MAKALUVAMINE A] registered a concentration for an effect of 90% (IC90) in [9] of 41000 nM. Also, the pIC50 in the data set with XRS6 was 7.10; in the data set with HCT-116 it was < 6.77.
Turning to `Cn1cc2ccnc3c2c1C(=O)C(N)=C3` [MAKALUVAMINE B], the pIC50 was 7.10 in the data set with XRS6 and < 6.77 with HCT-116.
With `C[N+]1=C2C=C(N)C(=O)c3[nH]cc(c32)CC1` [MAKALUVAMINE C], the negative logarithm of the IC50 (pIC50) with XRS6 was 7.10; in the data set on HCT-116, < 6.77.
The matching figures for `O=C1C(NCCc2ccc(O)cc2)=CC2=NCCc3c[nH]c1c32` [MAKALUVAMINE D]: 7.10 and < 6.77.
